What was measured:
T47D = experiment: Growth inhibition of human T47D cells at 10 uM incubated for 48 hrs by sulforhodamine B assay relative to control; format: functional; conditions: read-out: GI
Procedure, shortened: (§1)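 NCI single-dose screen: cells grown in RPMI 1640 with 5% FBS and 2 mM L-glutamine, plated at 5,000–40,000 cells/well and preincubated 24 h at 37 °C, 5% CO2. Compounds taken from DMSO stock and tested at final 10 µM for 48 h. Cells fixed with TCA, stained with 0.4% SRB, absorbance read at 515 nm. Percentage growth calculated against untreated controls; controls held DMSO at the same dilution.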

HL-60(TB) [1] = experiment: Growth inhibition of human HL-60(TB) cells at 10 uM incubated for 48 hrs by sulforhodamine B assay relative to control; format: functional; conditions: HL-60, 48 h, read-out: GI
Procedure, shortened: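 Single dose of 10 µM in the NCI ~60-line panel. Cells grown in RPMI 1640 with 5% FBS and 2 mM L-glutamine, plated and pre-incubated 24 h, then exposed 48 h at 37°C under 5% CO2. Suspension cells fixed with TCA (16% final) and stained with sulforhodamine B, A515 read. Reported as percent growth versus untreated control and as GI%.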

NCI-H322M = experiment: Growth inhibition of human NCI-H322M cells at 10 uM incubated for 48 hrs by sulforhodamine B assay relative to control; format: functional; conditions: read-out: GI
Procedure, shortened: (§2)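 Single-dose screen at 10 μM final: cells in RPMI 1640, 5% FBS, 2 mM L-glutamine, plated 5,000–40,000/well, preincubated 24 h at 37°C, 5% CO2; drug 48 h; adherent cells fixed with 10% TCA, suspension cells with 16% TCA; SRB stain, absorbance 515 nm; percentage growth versus untreated control, with time-zero plates.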

UO-31 = experiment: Growth inhibition of human UO31 cells at 10 uM incubated for 48 hrs by sulforhodamine B assay relative to control; format: functional; conditions: UO-31, 48 h, read-out: GI; procedure, shortened: as §1
ACHN = experiment: Growth inhibition of human ACHN cells at 10 uM incubated for 48 hrs by sulforhodamine B assay relative to control; format: functional; conditions: read-out: GI; procedure, shortened: as §2
BT-549 = experiment: Growth inhibition of human BT549 cells at 10 uM incubated for 48 hrs by sulforhodamine B assay relative to control; format: functional; conditions: BT-549, 48 h, read-out: GI; procedure, shortened: as §2
HOP-92 = experiment: Growth inhibition of human HOP92 cells at 10 uM incubated for 48 hrs by sulforhodamine B assay relative to control; format: functional; conditions: HOP-92, 48 h, read-out: GI; procedure, shortened: as §2
SF-539 = experiment: Growth inhibition of human SF539 cells at 10 uM incubated for 48 hrs by sulforhodamine B assay relative to control; format: functional; conditions: SF-539, 48 h, read-out: GI; procedure, shortened: as §1
NCI-H226 = experiment: Growth inhibition of human NCI-H226 cells at 10 uM incubated for 48 hrs by sulforhodamine B assay relative to control; format: functional; conditions: NCI-H226, 48 h, read-out: GI; procedure, shortened: as §2
A549 = experiment: Growth inhibition of human A549/ATCC cells at 10 uM incubated for 48 hrs by sulforhodamine B assay relative to control; format: functional; conditions: A549, 48 h, read-out: GI; procedure, shortened: as §2
EKVX = experiment: Growth inhibition of human EKVX cells at 10 uM incubated for 48 hrs by sulforhodamine B assay relative to control; format: functional; conditions: read-out: GI; procedure, shortened: as §2
HCT-15 = experiment: Growth inhibition of human HCT15 cells at 10 uM incubated for 48 hrs by sulforhodamine B assay relative to control; format: functional; conditions: HCT-15, 48 h, read-out: GI; procedure, shortened: as §2
MOLT-4 = experiment: Growth inhibition of human MOLT4 cells at 10 uM incubated for 48 hrs by sulforhodamine B assay relative to control; format: functional; conditions: MOLT-4, 48 h, read-out: GI; procedure, shortened: as §2
IGROV-1 = experiment: Growth inhibition of human IGROV1 cells at 10 uM incubated for 48 hrs by sulforhodamine B assay relative to control; format: functional; conditions: IGROV-1, 48 h, read-out: GI; procedure, shortened: as §2
SF-268 = experiment: Growth inhibition of human SF268 cells at 10 uM incubated for 48 hrs by sulforhodamine B assay relative to control; format: functional; conditions: SF-268, 48 h, read-out: GI; procedure, shortened: as §1
OVCAR-3 = experiment: Growth inhibition of human OVCAR3 cells at 10 uM incubated for 48 hrs by sulforhodamine B assay relative to control; format: functional; conditions: OVCAR-3, 48 h, read-out: GI; procedure, shortened: as §2
CCRF-CEM = experiment: Growth inhibition of human CCRF-CEM cells at 10 uM incubated for 48 hrs by sulforhodamine B assay relative to control; format: functional; conditions: read-out: GI; procedure, shortened: as §2
HL-60(TB) [2] = experiment: Growth inhibition of human HL-60(TB) cells incubated for 24 hrs by MTT assay; format: functional, cell-based; conditions: HL-60, 24 h
Procedure, shortened: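 Cells at 1.2-1.8×10^4 cells/ml in DMEM with 10% FBS, 10 µg/ml insulin and 1% penicillin/streptomycin, plated overnight at 37°C. Serial 10-fold dilutions added to 0.01–100 µM final, medium as negative control, 24 h. MTT (5 mg/ml) added for 4 h, formazan dissolved in acid-isopropanol, A490 read. Eight separate experiments; percent viable cells used to derive IC50.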

NCI-H522 = experiment: Growth inhibition of human NCI-H522 cells at 10 uM incubated for 48 hrs by sulforhodamine B assay relative to control; format: functional; conditions: NCI-H522, 48 h, read-out: GI; procedure, shortened: as §2
SW-620 = experiment: Growth inhibition of human SW620 cells at 10 uM incubated for 48 hrs by sulforhodamine B assay relative to control; format: functional; conditions: SW-620, 48 h, read-out: GI; procedure, shortened: as §1
SK-OV-3 = experiment: Growth inhibition of human SKOV3 cells at 10 uM incubated for 48 hrs by sulforhodamine B assay relative to control; format: functional; conditions: SK-OV-3, 48 h, read-out: GI; procedure, shortened: as §1
RXF 393 = experiment: Growth inhibition of human RXF393 cells at 10 uM incubated for 48 hrs by sulforhodamine B assay relative to control; format: functional; conditions: RXF 393, 48 h, read-out: GI; procedure, shortened: as §2
M14 = experiment: Growth inhibition of human M14 cells at 10 uM incubated for 48 hrs by sulforhodamine B assay relative to control; format: functional; conditions: M14, 48 h, read-out: GI; procedure, shortened: as §2
OVCAR-8 = experiment: Growth inhibition of human OVCAR8 cells at 10 uM incubated for 48 hrs by sulforhodamine B assay relative to control; format: functional; conditions: OVCAR-8, 48 h, read-out: GI; procedure, shortened: as §2
NCI-H23 = experiment: Growth inhibition of human NCI-H23 cells at 10 uM incubated for 48 hrs by sulforhodamine B assay relative to control; format: functional; conditions: NCI-H23, 48 h, read-out: GI; procedure, shortened: as §2
SN12C = experiment: Growth inhibition of human SN12C cells at 10 uM incubated for 48 hrs by sulforhodamine B assay relative to control; format: functional; conditions: read-out: GI; procedure, shortened: as §1
SF-295 = experiment: Growth inhibition of human SF295 cells at 10 uM incubated for 48 hrs by sulforhodamine B assay relative to control; format: functional; conditions: SF-295, 48 h, read-out: GI; procedure, shortened: as §1
SK-MEL-28 = experiment: Growth inhibition of human SK-MEL-28 cells at 10 uM incubated for 48 hrs by sulforhodamine B assay relative to control; format: functional; conditions: SK-MEL-28, 48 h, read-out: GI; procedure, shortened: as §1
HT-29 = experiment: Growth inhibition of human HT-29 cells at 10 uM incubated for 48 hrs by sulforhodamine B assay relative to control; format: functional; conditions: HT-29, 48 h, read-out: GI; procedure, shortened: as §2

SMILES | inhibition of growth at 10 µM (T47D) [%] | inhibition of growth at 10 µM (HL-60(TB) [1]) [%] | inhibition of growth at 10 µM (NCI-H322M) [%] | inhibition of growth at 10 µM (UO-31) [%] | inhibition of growth at 10 µM (ACHN) [%] | inhibition of growth at 10 µM (BT-549) [%] | inhibition of growth at 10 µM (HOP-92) [%] | inhibition of growth at 10 µM (SF-539) [%] | inhibition of growth at 10 µM (NCI-H226) [%] | inhibition of growth at 10 µM (A549) [%] | inhibition of growth at 10 µM (EKVX) [%] | inhibition of growth at 10 µM (HCT-15) [%] | inhibition of growth at 10 µM (MOLT-4) [%] | inhibition of growth at 10 µM (IGROV-1) [%] | inhibition of growth at 10 µM (SF-268) [%] | inhibition of growth at 10 µM (OVCAR-3) [%] | inhibition of growth at 10 µM (CCRF-CEM) [%] | IC50 (HL-60(TB) [2]) [nM] | inhibition of growth at 10 µM (NCI-H522) [%] | inhibition of growth at 10 µM (SW-620) [%] | other results
CCOC(=O)C1=C(C)NC(SCc2nnc(-c3ccc(Cl)cc3)o2)=NC1c1ccc(Cl)cc1Cl (stereo not drawn) | 52.6 | 106 | 21.1 | 62.8 | 42.3 | 10.3 | 73.6 | 13.6 | 21 | 46.5 | 22.8 | 44.7 | 88.8 | 56.1 | 26.7 | 37.2 | 72.8 | 153 | 49.8 | 33.8 | inhibition of growth at 10 µM (SK-OV-3): < 10%; inhibition of growth at 10 µM (RXF 393): 56.6%; inhibition of growth at 10 µM (M14): 34.8%; inhibition of growth at 10 µM (OVCAR-8): 45.8%; inhibition of growth at 10 µM (NCI-H23): 34%; inhibition of growth at 10 µM (SN12C): 34.6%; inhibition of growth at 10 µM (SF-295): 52.8%; inhibition of growth at 10 µM (SK-MEL-28): < 10%; inhibition of growth at 10 µM (HT-29): 46.9%
CCOC(=O)C1=C(C)NC(SCc2nnc(-c3ccc(Cl)cc3)o2)=NC1c1cccc(Cl)c1 (stereo not drawn) | 69.2 | 80.4 | < 10 | 35.9 | < 10 | 46.9 | 49 | < 10 | < 10 | 29.5 | < 10 | 29.5 | 45 | 14.6 | < 10 | 17.3 | 38.2 | 56 | 74.6 | < 10 | inhibition of growth at 10 µM (SK-OV-3): 29.9%; inhibition of growth at 10 µM (RXF 393): < 10%; inhibition of growth at 10 µM (M14): 26.2%; inhibition of growth at 10 µM (OVCAR-8): 33.7%; inhibition of growth at 10 µM (NCI-H23): < 10%; inhibition of growth at 10 µM (SN12C): < 10%; inhibition of growth at 10 µM (SF-295): 25.5%; inhibition of growth at 10 µM (SK-MEL-28): < 10%; inhibition of growth at 10 µM (HT-29): 46.4%

— ChEMBL document CHEMBL4190234, “Design, synthesis and anticancer activity of new monastrol analogues bearing 1,3,4-oxadiazole moiety” (Eur J Med Chem, 2017)
